Experimental data as given in publication PMC10270725 (Journal of medicinal chemistry, 2023).

Key:
[1] = test system: TEAD transcription (pan-TEAD response element luciferase reporter) in NCI-H226 cells; experiment: TEAD gene reporter; type: cell-based
How it was run: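 NCI-H226 cells (RPMI1640, 10% FBS, 1% penicillin/streptomycin) were transduced with TEAD luciferase reporter lentivirus plus 8 μg/mL polybrene and puromycin-selected from day 3. Reporter cells were seeded at 1000 cells/well in 384-well plates and dosed with test compound for 3 days. One-Glo luciferase signal was normalized to CellTiter-Glo viability.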

[2] = biological target: His-TEAD3-YBD recombinant protein (Homo sapiens, UniProt Q99594); experiment: TEAD3 TR-FRET biochemical assay; type: binding; conditions: fixed time point 5 h
How it was run: (§1)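 100 nM His-TEAD-YBD was pretreated with test compound for 5 h. Then 800 nM FAM-labeled tracer built from a reversible pan-TEAD inhibitor was added, with anti-6His Tb cryptate antibody (50 ng/mL final). TR-FRET was read at 490/520 nm. IC50 is mean ± SEM of two experiments, each with three biological replicates.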

[3] = biological target: His-TEAD2-YBD recombinant protein (Homo sapiens, UniProt Q15562); experiment: TEAD2 TR-FRET biochemical assay; type: binding; conditions: fixed time point 5 h
How it was run: as §1

[4] = biological target: His-TEAD1-YBD recombinant protein (Homo sapiens, UniProt P28347); experiment: TEAD1 TR-FRET biochemical assay; type: binding; conditions: fixed time point 5 h
How it was run: as §1

[5] = biological target: His-TEAD4-YBD recombinant protein (Homo sapiens, UniProt Q15561); experiment: TEAD4 TR-FRET biochemical assay; type: binding; conditions: fixed time point 5 h
How it was run: as §1

[6] = test system: NF2-sufficient NCI-H28 mesothelioma cells; experiment: Proliferation assay in NCI-H28 cells; type: cell-based
[7] = biological target: recombinant TEAD1-YBD protein (Homo sapiens, UniProt P28347); experiment: Intact mass spectrometry analysis of covalent labeling; type: binding; conditions: 10-fold molar excess of compound, 1 h at rt
How it was run: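 TEAD1-YBD (residues 209−424, N-terminal 6×His) was expressed in Rosetta(DE3) pLysS and purified on cobalt resin, then by gel filtration. Protein was incubated with DMSO or test compound for 1 h at rt. It was desalted 4 min in 0.2 M acetic acid on a POROS 50R2 column and eluted with a 1-min 0–100% acetonitrile gradient in 0.2 M acetic acid. Analysis was electrospray (4.5 kV) ion-trap MS.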

Sequence of His-TEAD1-YBD recombinant protein (P28347 209-424): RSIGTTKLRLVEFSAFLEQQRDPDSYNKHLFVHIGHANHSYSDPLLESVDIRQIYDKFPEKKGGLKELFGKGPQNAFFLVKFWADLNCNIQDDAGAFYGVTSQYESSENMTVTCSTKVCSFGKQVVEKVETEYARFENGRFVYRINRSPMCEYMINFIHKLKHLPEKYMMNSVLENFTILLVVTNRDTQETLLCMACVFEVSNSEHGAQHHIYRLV
Sequence of His-TEAD3-YBD recombinant protein (Q99594 219-435 limits assumed): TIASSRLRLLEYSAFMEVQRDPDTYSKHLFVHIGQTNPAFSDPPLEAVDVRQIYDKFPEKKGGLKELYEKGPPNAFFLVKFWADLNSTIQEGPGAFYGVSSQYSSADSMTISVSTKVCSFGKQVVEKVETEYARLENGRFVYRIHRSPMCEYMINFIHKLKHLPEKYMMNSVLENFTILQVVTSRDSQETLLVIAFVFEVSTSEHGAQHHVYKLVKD
Sequence of His-TEAD2-YBD recombinant protein (Q15562 217-447 limits assumed): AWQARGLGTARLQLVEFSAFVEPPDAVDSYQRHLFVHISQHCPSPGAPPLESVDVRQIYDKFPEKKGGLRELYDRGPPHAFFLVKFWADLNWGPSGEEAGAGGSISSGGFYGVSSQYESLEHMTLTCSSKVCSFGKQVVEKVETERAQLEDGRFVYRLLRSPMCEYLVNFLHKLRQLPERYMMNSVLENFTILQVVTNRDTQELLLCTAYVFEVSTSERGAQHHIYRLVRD
Sequence of His-TEAD4-YBD recombinant protein (Q15561 217-434 limits assumed): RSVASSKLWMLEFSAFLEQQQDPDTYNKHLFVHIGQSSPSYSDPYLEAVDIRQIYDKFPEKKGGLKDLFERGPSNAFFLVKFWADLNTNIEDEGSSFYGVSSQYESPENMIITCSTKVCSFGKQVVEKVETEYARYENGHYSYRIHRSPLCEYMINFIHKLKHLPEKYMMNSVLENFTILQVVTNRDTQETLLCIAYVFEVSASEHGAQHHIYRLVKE
Sequence of recombinant TEAD1-YBD protein (P28347 209-424): as the sequence (P28347 209-424) above

| Compound | TEAD3 TR-FRET IC50 [2] | TEAD2 TR-FRET IC50 [3] | TEAD1 TR-FRET IC50 [4] | TEAD4 TR-FRET IC50 [5] | effect on proliferation of NCI-H28 cells [6] | also measured |
| --- | --- | --- | --- | --- | --- | --- |
| 1-(trans-4-(5-Fluoropyrimidin-2-ylamino)-3-(4-(trifluoromethyl)-benzyloxy)piperidin-1-yl)prop-2-en-1-one [Compound 16] | – | – | – | – | – | IC50 ([1]; read-out: IC50 in the reporter gene assay (TEAD transcription), NCI-H226 reporter cells, 3 day treatment, mean ± SEM): 171 ± 88 nM |
| C=CC(=O)N1C[C@@H](n2cc(-c3cccnc3)nn2)[C@H](OCc2ccc(C(F)(F)F)cc2)C1 (relative stereo) [Compound 1, 1-(trans-3-(4-(Pyridin-3-yl)-1H-1,2,3-triazol-1-yl)-4-((4-(trifluoromethyl)benzyl)oxy)pyrrolidin-1-yl)prop-2-en-1-one] | low nanomolar | low nanomolar | low nanomolar | low nanomolar | – | EC50 ([1]; Homo sapiens, NCI-H226, 72 h, read-out: EC50 in the TEAD reporter assay): 106 ± 30 nM |
| C=CC(=O)N1C[C@@H](Nc2ncccn2)[C@H](OCc2ccc(C(F)(F)F)cc2)C1 (relative stereo) [Compound 14, 1-(trans-3-(Pyrimidin-2-ylamino)-4-((4-(trifluoromethyl)benzyl)-oxy)pyrrolidin-1-yl)prop-2-en-1-one] | – | – | – | – | limited effect | – |
| CN(C)C/C=C/C(=O)N1C[C@@H](n2cc(-c3cccnc3)nn2)[C@H](OCc2ccc(C(F)(F)F)cc2)C1 [Compound 19, (E)-4-(Dimethylamino)-1-((3R,4R)-3-(4-(pyridin-3-yl)-1H-1,2,3-triazol-1-yl)-4-(4-(trifluoromethyl)benzyloxy)pyrrolidin-1-yl)but-2-en-1-one] | inactive | inactive | inactive | inactive | – | IC50 in the reporter gene assay (TEAD transcription) ([1]; NCI-H226 reporter cells, 3 day treatment, mean ± SEM): did not inhibit |
| C=C(F)C(=O)N1C[C@@H](Nc2ncccn2)[C@H](OCc2ccc(C(F)(F)F)cc2)C1 [Compound 22, 2-Fluoro-1-((3R,4R)-3-(pyrimidin-2-ylamino)-4-((4-(trifluoromethyl)benzyl)oxy)pyrrolidin-1-yl)prop-2-en-1-one] | – | – | – | – | limited effect | covalent complex formation with TEAD1-YBD (intact mass shift) [7]: mass shift consistent with compound 22 |
